From ChEMBL document CHEMBL2021827, “Caspase-1 inhibitors from an extremophilic fungus that target specific leukemia cell lines” (2012)
Active and inactive are the calls of the source. The calls are words filed in the database; no cut-off is given here.

How the values were obtained:
[1] = test system: THP-1; assay: Inhibition of IL-1beta production in human THP1 cells at 250 uM by ELISA; type: functional, cell-based
Outline: (§1)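 THP-1 cells are kept in RPMI with 10% FBS, 0.05 mM 2-mercaptoethanol, sodium pyruvate and penicillin/streptomycin/amphotericin B. They are differentiated with PMA (1 µg/mL) 24 h beforehand, scraped, and resuspended at 1.0 × 10^6 cells/mL. Cells are co-exposed to compound, LPS (20 ng/mL) and TiO2 nanowires (100 µg/mL) for 24 h at 37 °C in CO2. Supernatant IL-1β is measured by ELISA read at 490 nm.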

[2] = test system: Leukemia cell; assay: Cytotoxicity against human leukemia cells by MTS assay; type: functional, cell-based
[3] = test system: CCRF-CEM; assay: Cytotoxicity against human CCRF-CEM cells by MTS assay; type: functional
[4] = test system: HL-60(TB); assay: Cytotoxicity against human HL-60(TB) cells by MTS assay; type: functional
[5] = target: T1, Caspase-1 (Homo sapiens) (UniProt P29466); assay: Inhibition of caspase-1 in human THP1 cells after 24 hrs by fluorometric assay; type: cell-based; details: THP-1
T1 sequence (whole entry): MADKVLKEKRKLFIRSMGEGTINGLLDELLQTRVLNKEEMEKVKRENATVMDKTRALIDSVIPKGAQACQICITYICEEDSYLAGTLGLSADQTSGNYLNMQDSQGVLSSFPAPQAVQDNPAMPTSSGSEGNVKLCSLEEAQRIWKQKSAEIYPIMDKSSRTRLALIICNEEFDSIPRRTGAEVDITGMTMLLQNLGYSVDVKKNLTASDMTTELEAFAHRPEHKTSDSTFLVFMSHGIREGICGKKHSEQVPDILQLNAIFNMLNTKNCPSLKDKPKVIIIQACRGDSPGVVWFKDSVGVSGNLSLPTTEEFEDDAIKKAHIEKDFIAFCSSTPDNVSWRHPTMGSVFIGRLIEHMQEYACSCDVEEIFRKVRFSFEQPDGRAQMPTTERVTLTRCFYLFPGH

[6] = test system: THP-1; assay: Inhibition of IL-1beta production in human THP1 cells at 5 uM by dilution assay; type: functional, cell-based; outline: as §1
[7] = test system: RPMI-8226; assay: Cytotoxicity against human RPMI8226 cells by MTS assay; type: functional
[8] = test system: THP-1; assay: Inhibition of IL-1beta production in human THP1 cells at 50 uM by dilution assay; type: functional, cell-based; outline: as §1
[9] = test system: SR; assay: Cytotoxicity against human SR cells by MTS assay; type: functional

Compound	inhibition [1]	Activity [2]	IC100 [5]	also measured
COc1cc(OC)c2c(c1)C(=O)O[C@H]2c1coc(C)cc1=O [PENISIMPLICISSIN]	Active	Active	–	GI50 [3]: 200 nM; GI50 [4]: 1480 nM
C/C=C/C1=CC2=CC(=O)[C@](C)(OC(=O)c3c(C)cc(O)cc3O)[C@H](O)[C@H]2CO1 [BERKAZAPHILONE B]	Active	Active	25 µM	inhibition [6]: Active; GI50 [7]: 2140 nM
C/C=C/c1cc(=O)c([C@@H]2OC(=O)c3cc(OC)cc(OC)c32)co1	Active	–	–	–
CCCc1cc(=O)c([C@@H]2OC(=O)c3cc(OC)cc(OC)c32)co1	Active	–	–	inhibition [5]: inactive; Activity [4]: inactive
C/C=C/C1=CC2=CC(=O)[C@](C)(O)[C@H](OC(=O)c3c(C)cc(O)cc3O)[C@H]2CO1 [BERKAZAPHILONE C]	Active	Active	25 µM	inhibition [8]: Active; GI50 [9]: 380 nM
